What was measured:
Assay type in all cases: functional
[1] = test system: RAW264.7; test: Antiinflammatory activity in mouse RAW264.7 cells assessed as inhibition of LPS-induced nitric oxide production at 50 uM after 20 hrs by Griess assay relative to control; settings: RAW264.7, 20 h
Outline: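 Positive-control run in the same LPS (1 μg/mL, 20 h) RAW 264.7 system. Nitrite was quantified by Griess reaction at 540 nm against a sodium nitrite standard curve. Inhibition expressed relative to vehicle control.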

[2] = test system: RAW264.7; test: Antiinflammatory activity in mouse RAW264.7 cells assessed as inhibition of LPS-induced PGE2 production at 20 uM administered 1 hr prior to LPS challenge measured after 20 hrs by EIA relative to control
Outline: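 RAW 264.7 cells plated at 3 × 10^5 cells/mL, pretreated with compound for 1 h, then stimulated with 1 μg/mL LPS for 20 h. PGE2 in the supernatant was measured by immunoassay kit. Mean ± SD of triplicates.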

[3] = test system: Rattus norvegicus; test: Antiinflammatory activity in rat paw edema model assessed as inhibition of carrageenan-induced paw edema at 20 mg/kg, po administered 30 mins prior to carrageenan challenge measured after 4 hrs relative to vehicle-treated control
Outline: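 Male Sprague–Dawley rats (150–170 g, 5 weeks old); compound dissolved in 0.5% CMC-Na and given orally 30 min before subplantar injection of 0.1 mL 1% carrageenan suspension in saline into the right hind paw, with saline injected into the left. Paw volume read by plethysmometer at 0 h and up to 6 h; n = 6.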

[4] = test system: Mus musculus; test: Antiinflammatory activity in ICR mouse ear edema model assessed as inhibition of TPA-induced ear edema at 20 mg/kg, po administered 30 mins prior to TPA challenge measured after 4 hrs relative to vehicle-treated control
Outline: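 ICR mice (male, 18−20 g, 5 weeks old) dosed orally 30 min before TPA (1.0 μg in 20 μL acetone) was applied to inner and outer surfaces of the right ear. Killed by cervical dislocation after 4 h. Edema taken as the weight of a 5 mm punch biopsy of the right ear over the left. Ear homogenates were Western blotted for iNOS, COX-2 and IL-1β.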

CNC(=N)NCCC[C@H](N)C(=O)O [TILARGININE]
inhibition at 50 µM [1]: 74%

Cc1ccc(-c2cc(C(F)(F)F)nn2-c2ccc(S(N)(=O)=O)cc2)cc1 [CELECOXIB]
inhibition (INH) [2]: 81%

COc1ccc2c(c1)c(CC(=O)O)c(C)n2C(=O)c1ccc(Cl)cc1 [INDOMETHACIN]
inhibition in vivo at 20 mg/kg [3]: 51% | inhibition in vivo at 20 mg/kg [4]: 53%

Reference: ChEMBL document CHEMBL3259611, “Suppression of inflammatory responses by handelin, a guaianolide dimer from Chrysanthemum boreale, via downregulation of NF-κB signaling and pro-inflammatory cytokine production” (J Nat Prod, 2014)
